Laboratory results from paper PMC8777244 (Biochemistry and Biophysics Reports, 2022).
Values joined by “and” are separate entries in the source; they are usually repeats but may differ in a detail not shown here. Identical values can stand only once. “Also recorded” adds a separate entry of the source.

Tests used:
[1] = Size-exclusion chromatography, oligomeric states; type: physicochemical
Outline: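 HPLC gel filtration of amylose-purified MBP-fused NOX5 dehydrogenase domain, run against CaM and BSA references. Column equilibrated in Tris pH 7.5 (50 mM per figure legends, 20 mM per methods) with 0.2 M NaCl (0.2–0.5 M range), plus 2 mM Ca²⁺ or 1 mM EDTA. Runs at 1.0 mL/min with 280 nm detection. 2 M urea added to partially dissociate oligomers. Species assigned by elution time.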

[2] = system: CaM; experiment: CaM/D-CMBD binding by Dansyl fluorescence
Outline: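 N-terminally Dansyl-labelled Nox5β CMBD peptide (residues 671–689) was titrated with CaM at room temperature. Excitation was 335 nm, with 2/5 nm slits. Buffer was 50 mM Tris, pH 7.5, with 2 mM Ca²⁺ or 1 mM EDTA. Emission maxima and intensity changes were recorded and fitted following earlier work. Values are mean ± SD of at least three runs.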

[3] = system: CaM; experiment: CaM interaction by size-exclusion chromatography; type: binding; conditions: D-CMBD with CaM; for Complex with CaM in SEC, Ca^2+: 0.2 M NaCl, 2 mM Ca^2+
Outline: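 HPLC size-exclusion used a Shodex KW802.5 column at 1.0 mL/min with 280 nm detection. Buffer was Tris, pH 7.5, with 0.2 M NaCl (range 0.2–0.5 M) plus 2 mM Ca²⁺ or 1 mM EDTA. Samples were filtered through 0.45 μm. MBP-DH constructs, alone or mixed with CaM or Dansyl-CaM, were compared with BSA. Collected fractions were assayed for Dansyl fluorescence.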

[4] = system: Nox5; conditions: peptide from the scaffold domain of Cav-1; ref [13]; cited from earlier work
[5] = system: nitric oxide synthase; conditions: Cav-1p residues 82–101; ref [26]; cited from earlier work
[6] = system: CaM; conditions: Ca^2+-CaM; ref [11]; cited from earlier work
[7] = system: CaM; conditions: titration curve inflection point; ref [18]; cited from earlier work
[8] = system: CaM; conditions: ref [17]; cited from earlier work
[9] = system: NCaM; experiment: CMBD/NCaM binding by isothermal titration calorimetry; conditions: CMBD titrated into NCaM; 50 mM Tris, pH 7.5, 2 mM Ca^2+, 25 °C; mean ± SD
Outline: (§1)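 ITC was run on a VP-ITC at 25 °C in 50 mM Tris, 2 mM Ca²⁺, pH 7.5, with 0.15–0.25 M NaCl added for salt studies. Injections were 5 or 10 μL over 10 or 20 s, spaced 120 s. Heat of dilution (titrant into buffer) was subtracted. Data were fitted with a one-set-of-sites model. Back-titration used 250 μM CaM into 40 μM CMBD. Values are mean ± SD.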

[10] = system: CaM; experiment: CaM/CMBD binding by isothermal titration calorimetry
Outline: as §1

[11] = system: CaM; experiment: CaM/CMBD binding by Trp fluorescence
[12] = system: CaM; experiment: CaM/CMBD binding by Trp fluorescence anisotropy; conditions: Ca^2+
Outline: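 Trp anisotropy of 1 μM CMBD peptide (residues 671–689) was recorded during CaM titration. Excitation was 280 or 295 nm, and excitation and emission slits were both 10 nm, with polarizers. Buffer was 50 mM Tris, pH 7.5, 2 mM Ca²⁺, at room temperature. Anisotropy values were fitted following earlier work. Values are mean ± SD of at least three runs.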

[13] = system: D-CaM; experiment: CMBD binding to Ca^2+-D-CaM by fluorescence; conditions: CMBD added to 2 μM D-CaM, 50 mM Tris, 2 mM Ca^2+, pH 7.5
Outline: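 D-CaM (Dansyl-labelled calmodulin) was excited at 335 nm, with excitation and emission slits of 2 and 5 nm, on a temperature-controlled fluorometer. Emission spectra were followed during titration with MBP-fused Nox5 dehydrogenase (DH) constructs or CMBD peptide. Buffer was 50 mM Tris, pH 7.5, with 2 mM Ca²⁺. Fits of intensity changes followed earlier work. Each measurement was done at least three times using 2–3 protein batches.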

[14] = system: CCaM; experiment: CMBD/CCaM binding by isothermal titration calorimetry; conditions: CMBD titrated into CCaM; 50 mM Tris, pH 7.5, 2 mM Ca^2+, 25 °C; mean ± SD
Outline: as §1

In the case of H2NRPDWSKVFQKVAAEKKGKVCOOH [D-CMBD], the “SEC elution time, EDTA / apo” value ([1]; KW802.5 column, 1.0 mL/min, 0.2 M NaCl, 1 mM EDTA, pH 7.5) is reported as 25.67 min, the “SEC elution time, Ca^2+” value ([1]; KW802.5 column, 1.0 mL/min, 0.2 M NaCl, 2 mM Ca^2+, pH 7.5) is reported as 29.31 min and the “Stoichiometry n[Peptide]/[Protein], CaM/D-CMBD” value ([2]; 2 μM D-CMBD titrated with CaM, Dansyl fluorescence, 50 mM Tris, pH 7.5, 2 mM Ca^2+, room temperature, mean ± SD) is reported as 2.11 and 2.11 ± 0.11. For the same substance, the “Dansyl emission maximum, D-CMBD alone” value ([2]; Ca^2+) was 550 nm, the “Dansyl emission maximum, D-CMBD with CaM” value ([2]; Ca^2+) was 518 nm and the “Dansyl intensity increase on CaM binding” value ([2]; Ca^2+) was about 8 fold. The “Binding affinity in the absence of Ca^2+” value ([2]; absence of Ca^2+ (EDTA), estimated, diminished in a higher ionic strength) was ~10^5 M^-1, the “Dansyl fluorescence in CaM fraction, absence of Ca^2+” value ([3]; 1 mM EDTA) was “No Dansyl fluorescence was found in the CaM fractions” and the “Complex with CaM in SEC, Ca^2+” value [3] was “complexed with Ca^2+-CaM when a large excess of CaM was included”.

For “Cav-1P: peptide from the scaffold domain of Cav-1 (residues 82–101) (DGIWKASFTTFTVTKYWFYR; UniProt Q03135 82-101, looked up, fragment)”, the “Effect on Nox5's superoxide-generating activity” value [4] is given as “inhibit the Nox5's superoxide-generating activity” and the “Effect on NO production” value [5] is given as “inhibits the NO production”.

For “Bovine serum albumin (BSA): Bovine serum albumin, SEC standard [reference compound]”, the “SEC elution time, BSA monomer” value ([1]; 50 mM Tris, pH 7.5, 0.2 M NaCl, 66 kDa) was 8.57 min, the “SEC elution time, BSA dimer” value ([1]; 50 mM Tris, pH 7.5, 0.2 M NaCl, 132 kDa) was 7.76 min and the “SEC elution time, BSA trimer” value ([1]; 50 mM Tris, pH 7.5, 0.2 M NaCl, 198 kDa) was 7.23 min.

For hemoglobin [reference compound], the “SEC elution time, reference protein” value ([1]; 0.2 M NaCl, same settings) was 9.51 min.

In the case of H2NRPDWSKVFQKVAAEKKGKVCOOH [CMBD], the “ANS fluorescence decrease of CaM/CMBD” value [6] is given as about 3%, the “Ka, previous estimate” value [7] is given as 4e+07 M⁻¹ and the “Stoichiometry, previous estimate” value [7] is given as “near unity stoichiometry”. The “Binding mode in crystal structure” value [8] was “each of the two CMBD peptides is bound in the cleft formed in half-domain”, the “Binding constant, ITC CMBD/NCaM” value [9] was “(2.42 ± 1.21) x 10^6 M^-1” and the “Complex with CaM in SEC, Ca^2+” value [3] was “a stable Ca^2+-CaM/CMBD complex was formed in non-equilibrium system”. The “nCaM/CMBD, ITC back-titration” value ([10]; 250 μM CaM into 40 μM CMBD, 25 °C) was 0.56, the “Effect of NaCl on binding” value ([10]; 0.1 − 0.25 M NaCl) was “does not change significantly” and the “Stoichiometry n[peptide]/Protein (nCMBD/CaM), ITC CaM/CMBD (back-titration)” value ([10]; converted from nCaM/CMBD, 250 μM CaM into 40 μM CMBD, 25 °C, mean ± SD) was 1.79 and 1.79 ± 0.11. For the same substance, the “Cooperativity of CMBD binding” value ([10]; two CMBD peptides on half-domains of CaM) was “no cooperativity was observed”, the “Equivalents of CaM to saturate binding (intensity)” value ([11]; 330 nm, Ca^2+) was “one” and the “Emission maximum, CaM-bound CMBD” value ([11]; Trp fluorescence upon addition of CaM, Ca^2+) was 330 nm. The “CaM binding in the absence of Ca^2+ (CMBD)” value ([11]; Trp fluorescence, 50 mM Tris, pH 7.5, 1 mM EDTA) was “A similar finding using CMBD's Trp fluorescence was found in the absence of Ca^2+; also recorded: non-specific electrostatic interaction which is not biologically significant”, the “Wavelength shift on CaM binding” value ([11]; Trp fluorescence, blue shift, Ca^2+) was about 20 nm and the “Molar ratio at saturation (anisotropy)” value ([12]; 1 μM CMBD with CaM) was about 1.2. For the same substance, the “Trp anisotropy value (r), complexed with CaM (maximum)” value ([12]; 1 μM CMBD with CaM, emission 352 nm) was 0.136, the “Trp anisotropy value (r), peptide alone” value ([12]; 1 μM CMBD, emission 352 nm) was 0.0405 and the “Intensity change, CMBD with D-CaM” value [13] was “very small intensity; also recorded: small intensity change”. The “Binding constant, ITC CMBD/CCaM” value [14] was “(9.50 ± 0.62) x 10^5 M^-1”.
